Source: ChEMBL document CHEMBL1157311, “Aurilides B and C, cancer cell toxins from a Papua New Guinea collection of the marine cyanobacterium Lyngbya majuscula” (2006)
Active and inactive are the calls of the source. No cut-off for these calls is given here.

Legend:
[1] = system: NCI-H460; assay: Cytotoxicity against human NCI-H460 cells after 48 hrs by MTT assay; format: functional; conditions: NCI-H460, 48 h, read-out: LC50 (the source's name)
In short: (§1)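 Cells seeded at 6000/well and grown 24 h, then given test chemicals dissolved in DMSO and diluted in serum-free medium (DMSO under 0.5% final). Viability read by MTT reduction after 48 h exposure; LC50 reported. Method follows Alley et al.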

[2] = Cytotoxicity against mouse Neuro2a cells after 48 hrs by MTT assay; format: functional; conditions: N2a, read-out: LC50 (the source's name); in short: as §1
[3] = system: A10; assay: Disruption of microfilament in rat A10 cells at 2.9 uM after 24 hrs by rhodamine-phalloidin assay; format: functional, cell-based
In short: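 A-10 smooth muscle cells grown on glass coverslips in BME with 10% fetal calf serum and exposed 24 h. Fixed in 3% paraformaldehyde, permeabilised with 0.2% Triton X-100, reduced with NaBH4, then stained 45 min with 100 nM TRITC-phalloidin for actin and with DAPI for DNA. Microfilament network scored by fluorescence microscopy.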

[4] = Growth inhibition of human HL60(TB) cells; format: functional, HL-60(TB)
[5] = system: K562; assay: Growth inhibition of human K562 cells; format: functional
[6] = system: MOLT-4; assay: Growth inhibition of human MOLT4 cells; format: functional
[7] = Growth inhibition of human RPMI8266 cells; format: functional
[8] = system: SR; assay: Growth inhibition of human SR cells; format: functional
[9] = system: A549; assay: Growth inhibition of human A549 cells; format: functional
[10] = system: EKVX; assay: Growth inhibition of human EKVX cells; format: functional
[11] = system: HOP-62; assay: Growth inhibition of human HOP62 cells; format: functional
[12] = system: HOP-92; assay: Growth inhibition of human HOP92 cells; format: functional
[13] = system: NCI-H226; assay: Growth inhibition of human NCI-H226 cells; format: functional
[14] = system: NCI-H23; assay: Growth inhibition of human NCI-H23 cells; format: functional
[15] = system: NCI-H322M; assay: Growth inhibition of human NCI-H322M cells; format: functional
[16] = system: NCI-H460; assay: Growth inhibition of human NCI-H460 cells; format: functional; conditions: read-out: pLC50 (the source's name) (converted)
[17] = system: NCI-H522; assay: Growth inhibition of human NCI-H522 cells; format: functional
[18] = system: COLO 205; assay: Growth inhibition of human COLO205 cells; format: functional
[19] = system: HCC 2998; assay: Growth inhibition of human HCC2998 cells; format: functional
[20] = system: HCT-116; assay: Growth inhibition of human HCT116 cells; format: functional
[21] = system: HCT-15; assay: Growth inhibition of human HCT15 cells; format: functional
[22] = system: HT-29; assay: Growth inhibition of human HT29 cells; format: functional
[23] = system: KM12; assay: Growth inhibition of human KM12 cells; format: functional
[24] = system: SW-620; assay: Growth inhibition of human SW620 cells; format: functional; conditions: read-out: pLC50 (the source's name) (converted)
[25] = system: SF-268; assay: Growth inhibition of human SF268 cells; format: functional
[26] = system: SF-295; assay: Growth inhibition of human SF295 cells; format: functional
[27] = system: SF-539; assay: Growth inhibition of human SF539 cells; format: functional
[28] = system: SNB-19; assay: Growth inhibition of human SNB19 cells; format: functional
[29] = read-out: pLC50 (the source's name) (converted)

## CC/C=C(\C)[C@H]1OC(=O)[C@H](C)N(C)C(=O)[C@H](C(C)C)NC(=O)CN(C)C(=O)[C@H]([C@H](C)CC)N(C)C(=O)[C@H](C(C)C)NC(=O)[C@@H]([C@@H](C)CC)OC(=O)/C(C)=C/C[C@H](O)[C@@H]1C [AURILIDE B]
[1]
  CC50: 40 nM
[2]
  CC50: 10 nM
[3]
  Activity: Active
[4]; HL-60
  GI50: < 10 nM
[4]; HL-60, read-out: pLC50 (the source's name) (converted)
  CC50: < 10 nM
[4]; HL-60, read-out: pTGI
  TGI: < 10 nM
[5]
  GI50: < 10 nM
[5]; [29]
  CC50: 100 nM
[5]; read-out: pTGI
  TGI: < 10 nM
[6]
  GI50: < 10 nM
[6]; [29]
  CC50: < 10 nM
[6]; read-out: pTGI
  TGI: < 10 nM
[7]
  GI50: < 10 nM
[7]; [29]
  CC50: > 100000 nM
[7]; read-out: pTGI
  TGI: < 10 nM
[8]
  GI50: < 10 nM
[8]; [29]
  CC50: < 10 nM
[8]; read-out: pTGI
  TGI: < 10 nM
[9]
  GI50: < 10 nM
[9]; [29]
  CC50: < 10 nM
[9]; read-out: pTGI
  TGI: < 10 nM
[10]
  GI50: < 10 nM
[10]; [29]
  CC50: < 10 nM
[10]; read-out: pTGI
  TGI: < 10 nM
[11]
  GI50: < 10 nM
[11]; [29]
  CC50: < 10 nM
[11]; read-out: pTGI
  TGI: < 10 nM
[12]
  GI50: < 10 nM
[12]; [29]
  CC50: 58900 nM
[12]; read-out: pTGI
  TGI: < 10 nM
[13]
  GI50: < 10 nM
[13]; [29]
  CC50: < 10 nM
[13]; read-out: pTGI
  TGI: < 10 nM
[14]
  GI50: < 10 nM
[14]; [29]
  CC50: < 10 nM
[14]; read-out: pTGI
  TGI: < 10 nM
[15]
  GI50: < 10 nM
[15]; read-out: pTGI
  TGI: < 10 nM
[16]
  CC50: 77600 nM
[17]
  GI50: < 10 nM
[17]; [29]
  CC50: > 100000 nM
[17]; read-out: pTGI
  TGI: < 10 nM
[18]
  GI50: < 10 nM
[18]; [29]
  CC50: > 100000 nM
[18]; read-out: pTGI
  TGI: > 100000 nM
[19]
  GI50: < 10 nM
[19]; [29]
  CC50: < 10 nM
[19]; read-out: pTGI
  TGI: < 10 nM
[20]
  GI50: < 10 nM
[20]; [29]
  CC50: < 10 nM
[20]; read-out: pTGI
  TGI: < 10 nM
[21]
  GI50: < 10 nM
[21]; [29]
  CC50: > 100000 nM
[21]; read-out: pTGI (converted)
  TGI: 170 nM
[22]
  GI50: < 10 nM
[22]; [29]
  CC50: > 100000 nM
[22]; read-out: pTGI
  TGI: > 100000 nM
[23]
  GI50: < 10 nM
[23]; [29]
  CC50: > 100000 nM
[23]; read-out: pTGI
  TGI: > 100000 nM
[24]
  CC50: > 100000 nM
[25]
  GI50: < 10 nM
[25]; [29]
  CC50: 794 nM
[26]
  GI50: < 10 nM
[26]; [29]
  CC50: > 100000 nM
[26]; read-out: pTGI
  TGI: < 10 nM
[27]
  GI50: < 10 nM
[27]; [29]
  CC50: < 10 nM
[27]; read-out: pTGI
  TGI: < 10 nM
[28]
  GI50: < 10 nM
[28]; [29]
  CC50: > 100000 nM
[28]; read-out: pTGI (converted)
  TGI: 19.9 nM
